As a reminder, the inhibition in vivo is the change of the read-out against control, counted positive when it falls. A high value points to strong suppression. A word on the ED50: it is the midpoint of the dose-response relation. Read a low ED50 as an effect at a small dose.

The text below walks through data of ChEMBL document CHEMBL1127322, “Selective protection and relative importance of the carboxylic acid groups of zaragozic acid A for squalene synthase inhibition” (J Med Chem, 1994).

Active and inactive are the calls of the source. The calls are words filed in the database; no cut-off is given here.

Assay [1] concerns Mus musculus. As to the kind of experiment: Tested in vivo for inhibition at a dose of 40 mg/kg, p.o. in oral mouse assay; Not active. The class given is functional, organism-based. Also noted: dose 40 mg/kg. A digest of the protocol:
(§1)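 Mice (22.5–27.5 g, six per group) received compound orally as a suspension in 5% emulphor. After 30 min they were given [5-³H]-mevalonolactone sc (0.5 μCi/animal) and were killed 30 min later. Livers were saponified and extracted with petroleum ether, and nonsaponifiable dpm was counted. Inhibition was calculated against incorporation in control animals.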

Assay [2] relates to Mus musculus. As to the kind of experiment: Tested in vivo for inhibition at a dose of 24 mg/kg, p.o. in oral mouse assay. The format is functional. In short, it runs like this:
as §1

Assay [3] has as its system Mus musculus. As to the kind of experiment: Tested in vivo for inhibition at a dose of 40 mg/kg, p.o. in oral mouse assay. The format is functional. In short, it runs like this:
as §1

The test system of assay [4] is Mus musculus. As to the kind of experiment: Effective dose required for 50 percent inhibition of mouse liver squalene synthase at a dose of 40 mg/kg, po.

For `C=C(CCC12OC(C(=O)OCCC(C)C)C(O)(C(=O)O)C(C(=O)OC)(O1)[C@@H](OC(=O)/C=C/[C@@H](C)C[C@@H](C)CC)[C@H]2O)C(OC(C)=O)[C@H](C)Cc1ccccc1` (some centres undefined), in the assay with Mus musculus [1], the inhibition entry was “inactive”. Turning to `C=C(CCC12OC(C(=O)O)C(O)(C(=O)O)C(C(=O)OC)(O1)[C@@H](OC(=O)/C=C/[C@@H](C)C[C@@H](C)CC)[C@H]2O)C(OC(C)=O)[C@H](C)Cc1ccccc1` (some centres undefined), the inhibition entry in the assay with Mus musculus [1] is “inactive”. In turn, `C=C(CCC12OC(C(=O)OC)C(O)(C(=O)O)C(C(=O)O)(O1)[C@@H](OC(=O)/C=C/[C@@H](C)C[C@@H](C)CC)[C@H]2O)C(OC(C)=O)[C@H](C)Cc1ccccc1` (some centres undefined) came in with an inhibition in vivo at 24 mg/kg with Mus musculus [2] of 32%. In the assay with Mus musculus [2], `C=C(CCC12OC(C(=O)OCc3ccccc3)C(O)(C(=O)O)C(C(=O)O)(O1)[C@@H](OC(=O)/C=C/[C@@H](C)C[C@@H](C)CC)[C@H]2O)C(OC(C)=O)[C@H](C)Cc1ccccc1` (some centres undefined) showed an inhibition in vivo at 24 mg/kg of 36%. `C=C(CCC12OC(C(=O)O)C(O)(C(=O)O)C(C(=O)O)(O1)[C@@H](OC(=O)/C=C/[C@@H](C)C[C@@H](C)CC)[C@H]2O)C(OC(C)=O)[C@H](C)Cc1ccccc1` (some centres undefined): in the assay on Mus musculus [3], 40 mg/kg produced 11% inhibition in vivo. As to `C=C(CCC12OC(C(=O)O)C(O)(C(=O)OC)C(C(=O)OC)(O1)[C@@H](OC(=O)/C=C/[C@@H](C)C[C@@H](C)CC)[C@H]2O)C(OC(C)=O)[C@H](C)Cc1ccccc1` (some centres undefined), in the assay with Mus musculus [1], the inhibition entry was “inactive”. Turning to `C=C(CCC12OC(C(=O)OCCC(C)C)C(O)(C(=O)O)C(C(=O)O)(O1)[C@@H](OC(=O)/C=C/[C@@H](C)C[C@@H](C)CC)[C@H]2O)C(OC(C)=O)[C@H](C)Cc1ccccc1` (some centres undefined), in the assay on Mus musculus [3], at 40 mg/kg the inhibition in vivo was 62%. In the assay with Mus musculus [3], `C=C(CCC12OC(C(=O)O)C(O)(C(=O)OC)C(C(=O)O)(O1)[C@@H](OC(=O)/C=C/[C@@H](C)C[C@@H](C)CC)[C@H]2O)C(OC(C)=O)[C@H](C)Cc1ccccc1` (some centres undefined) registered an inhibition in vivo at 40 mg/kg of 43%. On to `C=C(CCC12OC(C(=O)OCCC(C)C)C(O)(C(=O)OC)C(C(=O)O)(O1)[C@@H](OC(=O)/C=C/[C@@H](C)C[C@@H](C)CC)[C@H]2O)C(OC(C)=O)[C@H](C)Cc1ccccc1` (some centres undefined), for which the 50% effective dose (ED50) in the assay with Mus musculus [4] came to 18 mg/kg.
